# H9c2 TAG inh: triacylglycerol accumulation inhibition; inhibition, % at 12.5 µM; H9c2 cells, Nile Red lipid (TAG) fluorescence; cells loaded with 200 µM oleic acid; AID 651582; actives 0.66% (n = 230,000);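 active = pattern-corrected inhibition of lipid staining of at least 50% with the nuclear-stain viability signal not falling by more than 50%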
# iPSC survival up: hiPSC single-cell survival enhancement; actives 0.044% (n = 360,000); ATPlite luminescence; 100% = ROCK inhibitor wells, 0% = DMSO; survival enhancement, % at 20 µM; AID 602274; in the data active = survival enhancement above about 18%;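 note: cells exposed to compounds for 16 hours before the ATP read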
# beta cell repl: MIN6 beta-cell proliferation induction; proliferation, % at 10 µM; actives 0.29% (n = 330,000); MIN6 cells proliferation, ATPlite luminescence, 48 h; cells starved in 0.2% serum; 100% = growth in 10% serum;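 active = compounds whose signal lies at least 3.5 SD above the mean of all wells on their plate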
# T cruzi repl: blocks replication of Trypanosoma cruzi; actives 1.4% (n = 300,000); inhibition, % (concentration not given with the values); T. cruzi beta-gal in NIH3T3, luminescence, 90 h;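 active = mean inhibition across valid replicates above about 55%, limit read from the data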;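 note: signal also drops with host cell toxicity which is not excluded here; higher percent means less beta-gal luminescence so fewer parasites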
#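 assay system = mouse NIH/3T3 fibroblasts infected with β-gal-expressing T. cruzi Tulahuen C4 | input = 5,000 NIH/3T3 host cells per well | buffer or medium = DMEM plus 2% FBS | timing = 3 h host attachment, then at least 90 h co-culture | measured by = GalScreen luminescence, 60 min | evaluation = luminescence reflecting intracellular parasite burden, expressed as percent inhibition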
# PG9 binder: binds the HIV-1 gp120 antibody PG9; TR-FRET gp120-PG9 antibody binding; inhibition, % at 6.7 µM; actives 0.43% (n = 360,000); AID 624416; in the data active = inhibition above about 8.5%
# Rev-erbA mod: Rev-erb alpha (human) modulation; P20393; Rev-erbα–FITC-DNA binding, fluorescence polarization, 90 min; activity, % at 10 µM; actives 0.79% (n = 370,000);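 active = activity above about 14%, limit read from the data; passing the limit was not always enough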
# Target sequence (P20393 whole entry, looked up): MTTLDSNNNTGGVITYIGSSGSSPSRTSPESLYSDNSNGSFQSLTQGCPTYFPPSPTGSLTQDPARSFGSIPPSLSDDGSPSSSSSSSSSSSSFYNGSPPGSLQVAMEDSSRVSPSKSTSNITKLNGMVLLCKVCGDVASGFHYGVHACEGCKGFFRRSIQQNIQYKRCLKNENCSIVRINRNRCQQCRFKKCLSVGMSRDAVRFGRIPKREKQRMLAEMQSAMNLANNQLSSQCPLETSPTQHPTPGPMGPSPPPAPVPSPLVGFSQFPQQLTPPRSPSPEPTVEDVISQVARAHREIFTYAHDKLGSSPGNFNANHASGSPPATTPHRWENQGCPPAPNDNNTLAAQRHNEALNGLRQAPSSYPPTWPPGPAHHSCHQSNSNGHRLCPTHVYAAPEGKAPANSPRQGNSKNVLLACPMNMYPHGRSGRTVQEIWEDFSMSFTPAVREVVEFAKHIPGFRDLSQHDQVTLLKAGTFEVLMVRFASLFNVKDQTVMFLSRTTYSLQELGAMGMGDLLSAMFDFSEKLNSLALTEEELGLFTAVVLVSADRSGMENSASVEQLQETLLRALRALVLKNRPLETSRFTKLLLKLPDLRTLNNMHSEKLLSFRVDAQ
# A number is an active result; 0 = inactive; ? = inconclusive; - = no result given; ! = a repeat was not active. An excerpt weighted towards active compounds, which were near 2.9% of everything screened.
SMILES,H9c2 TAG inh,iPSC survival up,beta cell repl,T cruzi repl,PG9 binder,Rev-erbA mod
CC(C)Oc1ccc(C(=O)OCC(=O)NCCNC(=O)COC(=O)c2ccc(OC(C)C)cc2)cc1,0,0,0,0,0,0
CC(C)OC(=O)CCCCCN1C(=O)CSC1=S,0,0,0,56,0,0
COc1cc2c(cc1OC)CN(S(=O)(=O)c1ccc(Cl)nc1)CC2,0,0,0,-,0,0
CC(=O)CSc1nc2ccc(Nc3nc(N4CCOCC4)nc(N4CCOCC4)n3)cc2s1,-,0,0,0,0,0
Cc1c(C(=O)NN2CCCCC2)nn(-c2ccc(Cl)cc2Cl)c1-c1ccc(I)cc1,-,-,-,55,-,-
COc1ccc(/C=C/C(=O)c2cc(Br)ccc2OC(=O)c2ccco2)cc1OC,-,0,0,0,0,0
Cc1ccc2sc(N(CCCN(C)C)C(=O)c3ccc(S(=O)(=O)N4CCCCCC4)cc3)nc2c1C,0,0,0,56.6,0,0
COc1cccc(CC2(CO)CCCN(Cc3ccc(C)s3)C2)c1 (centres undefined),0,0,0,58,0,0
COCCn1c(C2CCCCC2)nc2sc3ccccc3c(=O)c2c1=O,-,0,0,55,0,0
COc1cc(-c2nc(-c3ccccc3)c(-c3cccs3)[nH]2)cc(OC)c1OC,-,0,0,62,0,0
Cc1ccc(Cl)cc1N1CCN(C(CC(C)C)c2nnnn2CC2CCCO2)CC1 (centres undefined),0,0,0,0,0,0
Cc1ccccc1OCC(O)CN1CCN(CCN2C(=O)c3cccc4cccc(c34)C2=O)CC1 (centres undefined),0,0,0,56,0,0
CCN(CC)S(=O)(=O)c1ccc(NN=C2CCN(C)CC2)c([N+](=O)[O-])c1,0,0,0,58,0,0
CCOC(=O)C(C(=O)OCC)C(C(=O)OCC)N1CCOCC1 (centres undefined),99,0,0,0,0,0
C/C(=N/Nc1nc(C)cc(C)n1)c1ccc(Br)cc1,0,0,0,0,0,0
O=C(NCCCN1CCCC1=O)c1ccc([N+](=O)[O-])s1,0,0,0,60,0,0
CCNC(=O)c1sc(=S)n(CC)c1N,0,0,0,0,0,0
N#C/C(=C\c1ccc(Sc2ccccc2)o1)c1nc2ccccc2[nH]1,-,0,0,60.9,0,0
CCN(CC)c1ccc2c(Cl)c(Br)c(=O)oc2c1,0,0,0,59,-,-
O=C(Nc1ccc(F)cc1)c1ccccc1CC[N+](=O)[O-],0,0,0,-,0,0
COc1nnc(-c2ccc(C)cc2)c2ccccc12,-,0,0,0,0,0
Fc1ccc([C@@H]2CCNC[C@H]2COc2ccc3c(c2)OCO3)cc1,52!,0,0,0,0,0
O=C(c1ccco1)N1CCN(C(c2ccccc2F)c2nnnn2Cc2cccs2)CC1 (centres undefined),0,0,0,0,0,0
COc1ccc(CNC(=O)COC(=O)CC(NC(N)=O)c2ccc(Cl)cc2)cc1OC (centres undefined),0,0,0,-,0,0
COc1cc(NC(=O)Cn2ncc(Cl)c(Cl)c2=O)c(C)cc1[N+](=O)[O-],0,0,-,85,0,0
SMILES,H9c2 TAG inh,iPSC survival up,beta cell repl,T cruzi repl,PG9 binder,Rev-erbA mod
O=S(=O)(Nc1cccc(S(=O)(=O)N2CCCCCC2)c1)c1ccccc1,0,0,0,0,0,0
O=[N+]([O-])c1cc(C(F)(F)F)cc([N+](=O)[O-])c1NCCCN1CCOCC1,0,0,0,0,0,0
Cc1ccc2c(C)nc(N/C(N)=N/S(=O)(=O)c3ccc([N+](=O)[O-])cc3)nc2c1,-,0,0,55,0,0
COc1cc2c(cc1NC(=O)CN1C(=O)NC3(CCc4ccccc43)C1=O)oc1ccccc12 (centres undefined),55,0,0,0,0,0
Cc1cccc2nc(-c3ccccc3)nc(N3CCC(O)(c4ccc(Cl)cc4)CC3)c12,-,0,0,60,0,0
O=c1cc(CN2CCN(C/C=C/c3ccccc3)CC2)c2cc(O)ccc2o1,0,0,0,58,0,-
COC(=O)c1ccc(-c2ccc(/C=N/N3C(=O)C4C5C=CC(CC5)C4C3=O)o2)cc1 (centres undefined),-,0,0,0,0,0
Cc1cn(-c2cc(C(=O)Nc3ccc(C)c(NC(=O)C(=O)c4c[nH]c5ccccc45)c3)cc(C(F)(F)F)c2)cn1,124!,0,0,0,0,0
CCC(C)(C)n1nnnc1C(c1ccncc1)N1CCC(Cc2ccccc2)CC1 (centres undefined),0,0,0,65,0,0
c1ccc(CNc2nc(-c3cccnc3)nc3ccccc23)cc1,-,0,0,0,0,0
Cc1cc(C)c2c3c(c(-c4ccccc4)n2n1)c(=O)n(C)c(=O)n3C,0,0,-,-,0,0
Cc1ccccc1N1CCN(Cc2c[nH]c3ccccc23)CC1,-,0,0,60,0,0
O=C(CSc1nc(-c2ccccc2)nc2ccccc12)Nc1nccs1,-,0,0,0,29,0
Cc1sc2ncnc(NC3CCN(Cc4ccccc4)CC3)c2c1C,0,0,0,58,0,0
CCCCCCCCCCOC(=O)Cn1c(COc2ccc(Cl)cc2)[n+](C)c2ccccc21,-,0,0,0,0,0
CCOc1ccc(C(=O)NCCc2cnc[nH]2)cc1,-,0,0,0,0,0
CC1CCCC(C)N1C(=O)COC(=O)CCc1nc2ccccc2c(=O)[nH]1 (centres undefined),0,0,0,0,0,0
CCOc1ccc(CSC2=NCCN2)cc1[N+](=O)[O-],0,0,0,0,0,0
Cc1c(NC(=O)c2ccc(-c3ccc([N+](=O)[O-])cc3Cl)o2)c(=O)n(-c2ccccc2)n1C,0,0,0,56,0,0
O=C(NC1CCCC1)c1ccc(Br)c(S(=O)(=O)N2CCCCC2)c1,-,0,0,0,0,0
COc1ccc(Cc2nc3c4c(ncn3n2)Oc2ccc3ccccc3c2C4c2ccc(OC)c(OC)c2)cc1 (centres undefined),-,0,0,57.2,0,0
OCC1(CCCc2ccccc2)CCN(Cc2cnc(N3CCOCC3)s2)CC1,0,0,0,59,0,0
O=[N+]([O-])c1ccccc1/C=N/N1CCN(Cc2ccccc2)CC1,-,0,0,0,0,0
Cc1cc(C)cc(N=Cc2ccc([N+](=O)[O-])s2)c1,-,0,0,0,0,0
CCN(CC(=O)Nc1c(F)cccc1F)C(=O)Cc1c[nH]c2ccccc12,0,0,0,-,0,0
SMILES,H9c2 TAG inh,iPSC survival up,beta cell repl,T cruzi repl,PG9 binder,Rev-erbA mod
CCN1CCN(CCCNc2ncnc3nc[nH]c23)CC1,0,0,0,0,14,0
CCN(CC)S(=O)(=O)c1cccc(C(=O)/C=C2/N(C)c3ccccc3C2(C)C)c1,-,0,0,56.8,0,0
CN(C)CCCN(C(=O)c1ccc(Cl)s1)c1nc2cc3c(cc2s1)OCO3,-,0,0,?,0,0
CNCCCOc1cccc(Oc2ccccc2)c1,-,0,0,60,0,0
NC(=O)C1CCN(C2=C(Cl)C(=O)c3ccccc3C2=O)CC1,0,0,0,59.0,0,0
COc1ccc(CN(Cc2cccnc2)S(=O)(=O)c2ccc(-n3cnnn3)c(C)c2)cc1OC,-,0,0,78,0,0
